Series [1] concerns Toxoplasma gondii. Put plainly: Antiparasitic activity against Toxoplasma gondii RH infected in human foreskin fibroblasts monolayer after 72 hrs by bacterial beta-galactosidase reporter gene assay. Format: functional, organism-based. The essentials: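 RH clone 2F expressing bacterial β-galactosidase, grown as tachyzoites in HFF monolayers in DMEM with 10% FBS. Compounds from DMSO stocks stored at −80°C in single-use aliquots. Tested at 0.010–1.0 μM for 72 h at 37°C. Medium then removed and β-galactosidase activity read at 570 nm.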
Background: Reporter assays use an easily measured gene product as a stand-in for the process of interest.

For the next series, the system named is HFF. The series is described as follows: Cytotoxicity against HFF. Type of series: cell-based. The following applies: human.
A short description of series [2]: Partition coefficient, log P of the compound at pH 2. Type of series: physicochemical. The settings on record: octanol/water.
Series [3] in a line: Partition coefficient, log P of the compound. Type of series: physicochemical. The following applies: octanol/water.
Series [4] deals with Toxoplasma gondii. Put plainly: Antiparasitic activity against Toxoplasma gondii PRU-Luc-GFP type 2 infected in CD1 mouse acute toxoplasmosis model assessed as decrease in parasite-induced cyst formation in mouse brain at 10 mg/kg, sc administered once daily for 8 days measured after 25 days post-infection by luciferase reporter gene based assay. Type of series: functional, organism-based. Also on record: dose 10 mg/kg. In short, it runs like this:
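Female CD1 mice, 8–10 weeks old, infected i.p. with 10⁶ PRU-Luc-GFP tachyzoites and dosed s.c. at 10 mg/kg daily for 8 days. At 25 days post-infection, brains were homogenized in 1.0 ml PBS, pH 7.2. Cysts counted by bright-field or phase-contrast microscopy at ×40 in four 20-μl aliquots and total cysts per brain estimated. Three experiments combined, n = 2 per group.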

Series [5] deals with Toxoplasma gondii. Put plainly: Antiparasitic activity against Toxoplasma gondii PRU-Luc-GFP type 2 infected in CD1 mouse acute toxoplasmosis model assessed as decrease in parasite burden at 10 mg/kg, sc administered once daily for 8 days measured after 25 days post-infection by luciferase reporter gene based assay. Format: functional, organism-based. Also on record: dose 10 mg/kg. In short, it runs like this: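 Female CD1 mice, 8–10 weeks old, infected i.p. with 10⁶ PRU-Luc-GFP tachyzoites. Dosed s.c. at 10 mg/kg daily for 8 days. Imaged every 2 days over 25 days under mild isoflurane anesthesia after i.p. firefly luciferin D at […]. Output in relative light units as a relative index of infection severity. Four repeats, n = 3 or 4 per group; one representative experiment shown.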

The subject of series [6] is Toxoplasma gondii. Put plainly: Antiparasitic activity against Toxoplasma gondii PRU-Luc-GFP type 2 infected in 400 mg/kg sulfadiazine-pretreated INFgamma-deficient C57BL/6 mouse reactivated toxoplasmosis model assessed as mouse survival at 10 mg/kg, sc at once daily for 8 days administered 2 days after sulfadiazine discontinuation. Type of series: functional. In short, it runs like this: (§1)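 Female IFN-γ−/− mice on C57BL/6 background, 8–10 weeks old, kept specific pathogen-free. Infected orally with 20 PRU-Luc-GFP tissue cysts taken from brains of chronically infected wild-type mice. Sulfadiazine in drinking water for 3 weeks from day 2. Compounds given s.c. at 10 mg/kg daily for 8 days, starting 2 days after sulfadiazine stopped. Survival monitored; three experiments combined, n = 3–5 per group.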

The subject of series [7] is Toxoplasma gondii. Put plainly: Antiparasitic activity against Toxoplasma gondii PRU-Luc-GFP type 2 infected in 400 mg/kg sulfadiazine-pretreated INFgamma-deficient C57BL/6 mouse reactivated toxoplasmosis model assessed as mouse survival at 10 mg/kg, sc at once daily for 8 days administered 2 days after sulfadiazine discontinuation measured on day 25 post infection after compound withdrawal. Format: functional, organism-based. In short, it runs like this: as §1

The subject of series [8] is Toxoplasma gondii. Put plainly: Antiparasitic activity against Toxoplasma gondii PRU-Luc-GFP type 2 infected in CD1 mouse acute toxoplasmosis model assessed as mouse survival at 10 mg/kg, sc administered once daily for 8 days measured after 25 days post-infection. Type of series: functional. The settings on record: PRU-Luc-GFP type 2, sc, route subcutaneous. In short, it runs like this: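 Female CD1 outbred mice, 8–10 weeks old, infected i.p. with 10⁶ PRU-Luc-GFP type II tachyzoites in 0.2 ml PBS. Compounds given s.c. at 10 mg/kg daily for 8 days. Survival followed for 25 days; three experiments combined, n = 3 or 4 per group.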

In series [9] the test system is Toxoplasma gondii. Put plainly: Antiparasitic activity against Toxoplasma gondii PRU-Luc-GFP type 2 infected in 400 mg/kg sulfadiazine-pretreated INFgamma-deficient C57BL/6 mouse reactivated toxoplasmosis model assessed as mouse survival at 10 mg/kg, sc at once daily for 8 days administered 2 days after sulfadiazine discontinuation measured on day 18 post infection after compound withdrawal. Format: functional, organism-based. In short, it runs like this:
as §1

Active and inactive are the calls of the source. The rule behind the calls is not given here.

In the case of `C[C@H]1[C@H](OC(=O)CCC(=O)O)O[C@@H]2O[C@@]3(C)CC[C@H]4[C@H](C)CC[C@@H]1[C@@]24OO3` [ARTESUNATE], in the series on Toxoplasma gondii [1], the EC50 (commonly the concentration needed to bring the measured effect to its halfway point) was found to be 0.213 µM and the EC90 (commonly the point of the concentration-response curve where the effect stands at 90%) was 0.368 µM. The Activity entry in the series on HFF is recorded as “Non-toxic”. Further, the logP (in general, a log measure of how a compound divides between an organic and an aqueous phase) in series [2] was determined as 2.77.

With `C[C@@H]1CC[C@H]2[C@@H](C)C(c3ccc(F)cc3)O[C@@H]3O[C@@]4(C)CC[C@@H]1[C@]32OO4` (some centres not stated), in the series on Toxoplasma gondii [1], the midpoint of the response, the EC50, lay at 0.182 µM and the 90% effect concentration (EC90) came out at 0.271 µM. Also, the Activity result with HFF is “Non-toxic”. The molecule also yielded a logP in [3] of 5.18.

As for `C[C@@H]1CC[C@H]2[C@@H](C)C(=O)O[C@@H]3O[C@@]4(C)CC[C@@H]1[C@]32OO4` [ARTEMISININ], the result in the series on Toxoplasma gondii [4] and with Toxoplasma gondii [5] was inactive. This molecule came in with a log partition coefficient (logP) in series [3] of 2.94.

For `C[C@H]1[C@H](N2CCSCC2)O[C@@H]2O[C@@]3(C)CC[C@H]4[C@H](C)CC[C@@H]1[C@@]24OO3` [ARTEMISIDE], the result with Toxoplasma gondii [4] and with Toxoplasma gondii [5] was Active. In the series on Toxoplasma gondii [6], the Survival is 80%. Also, in the series with Toxoplasma gondii [1], the EC50 was found to be 0.108 µM. It took 0.167 µM to reach the 90% level in the series on Toxoplasma gondii [1] (EC90). Further, the outcome with Toxoplasma gondii [7] and in the series on Toxoplasma gondii [9] was inactive. Moreover, in the series with Toxoplasma gondii [8], the survival at 10 mg/kg was found to be 60%. The Activity entry in the series with HFF is reported as “Non-toxic”. In series [3], this molecule returned a logP of 4.97.

For the molecule `C[C@H]1[C@H](N2CCN(Cc3ccccc3)CC2)O[C@@H]2O[C@@]3(C)CC[C@H]4[C@H](C)CC[C@@H]1[C@@]24OO3`, in the series on Toxoplasma gondii [1], the EC50 amounted to 0.213 µM and it took 0.339 µM to reach the 90% level (EC90). Further, in the series with HFF, the Activity result is on record as “Non-toxic”. For the same molecule, in [3], the log partition coefficient (logP) came out at 5.62.

For the molecule `C[C@H]1[C@H](NS(N)(=O)=O)O[C@@H]2O[C@@]3(C)CC[C@H]4[C@H](C)CC[C@@H]1[C@@]24OO3`, in the series on Toxoplasma gondii [1], the EC50 was determined as 0.158 µM and the 90% effect level (EC90) was put at 0.235 µM. Further, in the series with HFF, the Activity entry is “Non-toxic”. In series [3], this molecule returned a logP of 3.36.

In the series on Toxoplasma gondii [1], `C[C@H]1[C@H](N2CCN(c3ncccn3)CC2)O[C@@H]2O[C@@]3(C)CC[C@H]4[C@H](C)CC[C@@H]1[C@@]24OO3` came in with an EC50 of 0.156 µM and an EC90 of 0.263 µM. Further, the Activity result in the series on HFF is “Non-toxic”. Also, in [3], the logP was 4.78.

For `C[C@H]1[C@H](N2CCS(=O)(=O)CC2)O[C@@H]2O[C@@]3(C)CC[C@H]4[C@H](C)CC[C@@H]1[C@@]24OO3` [ARTEMIFONE], the Survival with Toxoplasma gondii [6] is listed as 60%. Further, the outcome in the series with Toxoplasma gondii [5] was Active. In addition, in the series on Toxoplasma gondii [1], the response was half-maximal at 0.12 µM (EC50) and the 90% effect level (EC90) was put at 0.176 µM. Besides, the result with Toxoplasma gondii [7] was inactive. Also, the survival at 10 mg/kg in the series on Toxoplasma gondii [8] came to 50%. The Activity entry in the series on HFF is reported as “Non-toxic”. The molecule further yielded a log partition coefficient (logP) in [3] of 2.49. The result with Toxoplasma gondii [9] was inactive.

These data come from ChEMBL document CHEMBL1649225, “Artemisone and artemiside control acute and reactivated toxoplasmosis in a murine model” (Antimicrob Agents Chemother, 2009).
